Bridges are numbered along the chain shown (N, C = ends). Where no end group is shown, it is not given here.
How the values were obtained:
[1] = Ion mobility mass spectrometry, collision cross sections; format: physicochemical; settings: for CCS, 1^+2 ion: charge +2, 100 mM ammonium acetate pH 7.5
Outline: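 Lyophilized peptide dissolved in DMSO at 3.2 mM, held 24 hrs at room temperature, then diluted 100-fold in 100 mM ammonium acetate pH 7.5 and directly infused for ion-mobility MS. m/z 350-5000 calibrated with cesium iodide. CCS calibrated daily with polyethylene oxide and tryptic cytochrome c peptides. TWCCS N2→He derived from reduced mobilities in nitrogen using helium calibrant values. Triplicate runs on different days.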

[2] = Cytotoxicity dose response, statements of the text not split by assay; format: cell-based; settings: rat
[3] = Thioflavin T kinetic assay of amyloid formation; format: physicochemical; settings: 16 μM peptide, 32 μM ThT, pH 7.4, 25°C, one week (seven days)
Outline: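 HFIP peptide stocks, quantified by A280, were lyophilized 24 hrs and resuspended in 10 mM phosphate, 140 mM KCl, pH 7.4, with 32 μM thioflavin T. Peptide was 16 μM in the main assays and 100 μM in the supplementary set. Run at 25°C without shaking, triplicate wells. Fluorescence read at ex 450/em 485 nm every ten minutes. T50 is the time to half-maximal ThT fluorescence.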

[4] = monomer, TWCCS N2→He, triplicate on different days

Row | Compound | CCS, 2^+4 ion ([1]; dimer, charge +4, triplicate on different days) | CCS, 2^+5 ion, second conformation ([1]; dimer, charge +5, lower line of the two conformations, triplicate) | CCS, 1^+2 ion [1, 4] | CCS, 1^+3 ion ([1]; monomer, charge +3, TWCCS N2→He, triplicate on different days) | CCS, 1^+4 ion, second (compact) conformation ([1]; monomer, charge +4, lower line of the two conformations, triplicate) | EC50 at 24 h [2] | Increase in ThT fluorescence over the time course of the study [3]
1 | CC[C@H](C)[C@H](NC(=O)[C@H](C)NC(=O)CNC(=O)[C@H](Cc1ccccc1)NC(=O)[C@H](CC(N)=O)NC(=O)[C@H](CC(N)=O)NC(=O)[C@H](CO)NC(=O)[C@H](CO)NC(=O)[C@H](Cc1c[nH]cn1)NC(=O)[C@@H](NC(=O)[C@H](CC(C)C)NC(=O)[C@H](Cc1ccccc1)NC(=O)[C@H](CC(N)=O)NC(=O)[C@H](C)NC(=O)[C@H](CC(C)C)NC(=O)[C@H](CCCNC(=N)N)NC(=O)[C@H](CCC(N)=O)NC(=O)[C@@H](NC(=O)[C@H](C)NC(=O)[C@@H]1CSSC[C@H](NC(=O)[C@@H](N)CCCCN)C(=O)N[C@@H](CC(N)=O)C(=O)N[C@@H]([C@@H](C)O)C(=O)N[C@@H](C)C(=O)N[C@@H]([C@@H](C)O)C(=O)N1)[C@@H](C)O)C(C)C)C(=O)N[C@@H](CC(C)C)C(=O)N[C@@H](CO)C(=O)N[C@@H](CO)C(=O)N[C@H](C(=O)N[C@@H](CC(N)=O)C(=O)N[C@H](C(=O)NCC(=O)N[C@@H](CO)C(=O)N[C@@H](CC(N)=O)C(=O)N[C@H](C(=O)N[C@@H](Cc1ccc(O)cc1)C(N)=O)[C@@H](C)O)C(C)C)[C@@H](C)O [hIAPP, human islet amyloid polypeptide] | 864.0 ± 9.9 Å^2 | 863.0 ± 21.1 Å^2 | 544.7 ± 4.6 Å^2 | 551.1 ± 8.1 Å^2 | 552.9 ± 12.2 Å^2 | 27 to 48.1 µM | showed an increase in ThT fluorescence
2 | IAPPA25P S28P: an A25P S28P analog of IAPP (KCNTATCATQRLANFLVHSSNNFGPILPSTNVGSNTY; disulfide 2-7; not fully specified (C-terminus); ends not checked; UniProt P10997 34-70, looked up, variant A25P S28P) | – | – | 550.5 ± 3.8 Å^2 | – | – | – | showed no increase in ThT fluorescence

Source: paper PMC7699308 (Biochemistry, 2020)
